Values belong to the compound of their own block, whether it stands above or below them.
Key:
[1] = Displacement of [125I]IMPY from beta amyloid protein plaques in Alzheimer's disease patient brain; parameters: species or system Homo sapiens
Outline: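 Competition binding to pooled gray-matter homogenates from four AD brains (approximately 100 mg wet tissue/mL in PBS pH 7.4; 20–50 μg per tube). [125I]2 at 0.04–0.06 nM; inhibitors 10^-5–10^-10 M in PBS with 0.1% BSA; final volume 1 mL. Nonspecific binding with 600 nM 2. Incubated 37 °C, 2 h; GF/B filtration, gamma counting. Ki from nonlinear regression.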

Spleen [2] = assay: Biodistribution in ICR mouse spleen at 5 to 10 uCi, iv after 1 hr; format: ADME, organism-based; conditions: in vivo
Outline: (§1)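 Male ICR mice (22–25 g) under isoflurane anesthesia; [125I] or [18F] tracer (5–10 μCi) in 0.15 mL of 0.1% bovine serum albumin solution injected into the tail vein. Groups of n = 3 per time point, killed by cervical dislocation. Organs removed, weighed and gamma-counted against diluted aliquots of injected dose, giving % dose/organ and % ID/g. Total blood activity assumed as 7% of body weight.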

Heart [3] = assay: Biodistribution in ICR mouse heart at 5 to 10 uCi, iv after 2 hrs; format: ADME, organism-based; conditions: in vivo; outline: as §1
Thyroid gland [4] = assay: Biodistribution in ICR mouse thyroid at 5 to 10 uCi, iv after 2 mins; format: ADME, organism-based; conditions: in vivo; outline: as §1
Blood [5] = assay: Biodistribution in ICR mouse blood at 5 to 10 uCi, iv after 30 mins; format: ADME, organism-based; conditions: in vivo, 0.5 h; outline: as §1
Thyroid gland [6] = assay: Biodistribution in ICR mouse thyroid at 5 to 10 uCi, iv after 1 hr; format: ADME, organism-based; conditions: in vivo; outline: as §1
Muscle tissue [7] = assay: Biodistribution in ICR mouse muscle at 5 to 10 uCi, iv after 2 hrs; format: ADME, organism-based; conditions: in vivo; outline: as §1
Thyroid gland [8] = assay: Biodistribution in ICR mouse thyroid at 5 to 10 uCi, iv after 30 mins; format: ADME, organism-based; conditions: in vivo, 0.5 h; outline: as §1
Zone of skin [9] = assay: Biodistribution in ICR mouse skin at 5 to 10 uCi, iv after 30 mins; format: ADME, organism-based; conditions: in vivo, 0.5 h; outline: as §1
Muscle tissue [10] = assay: Biodistribution in ICR mouse muscle at 5 to 10 uCi, iv after 2 mins; format: ADME, organism-based; conditions: in vivo; outline: as §1
Zone of skin [11] = assay: Biodistribution in ICR mouse skin at 5 to 10 uCi, iv after 1 hr; format: ADME, organism-based; conditions: in vivo; outline: as §1
Lung [12] = assay: Biodistribution in ICR mouse lung at 5 to 10 uCi, iv after 2 hrs; format: ADME, organism-based; conditions: in vivo; outline: as §1
Heart [13] = assay: Biodistribution in ICR mouse heart at 5 to 10 uCi, iv after 1 hr; format: ADME, organism-based; conditions: in vivo; outline: as §1
Kidney [14] = assay: Biodistribution in ICR mouse kidney at 5 to 10 uCi, iv after 2 hrs; format: ADME, organism-based; conditions: in vivo; outline: as §1
Thyroid gland [15] = assay: Biodistribution in ICR mouse thyroid at 5 to 10 uCi, iv after 2 hrs; format: ADME, organism-based; conditions: in vivo; outline: as §1
Liver [16] = assay: Biodistribution in ICR mouse liver at 5 to 10 uCi, iv after 2 hrs; format: ADME, organism-based; conditions: in vivo; outline: as §1
Heart [17] = assay: Biodistribution in ICR mouse heart at 5 to 10 uCi, iv after 30 mins; format: ADME, organism-based; conditions: in vivo, 0.5 h; outline: as §1
Zone of skin [18] = assay: Biodistribution in ICR mouse skin at 5 to 10 uCi, iv after 2 mins; format: ADME, organism-based; conditions: in vivo; outline: as §1
Brain [19] = assay: Biodistribution in ICR mouse brain at 5 to 10 uCi, iv after 30 mins; format: ADME, organism-based; conditions: in vivo, 0.5 h; outline: as §1
Muscle tissue [20] = assay: Biodistribution in ICR mouse muscle at 5 to 10 uCi, iv after 30 mins; format: ADME, organism-based; conditions: in vivo, 0.5 h; outline: as §1
Liver [21] = assay: Biodistribution in ICR mouse liver at 5 to 10 uCi, iv after 2 mins; format: ADME, organism-based; conditions: in vivo; outline: as §1
Zone of skin [22] = assay: Biodistribution in ICR mouse skin at 5 to 10 uCi, iv after 2 hrs; format: ADME, organism-based; conditions: in vivo; outline: as §1
Kidney [23] = assay: Biodistribution in ICR mouse kidney at 5 to 10 uCi, iv after 1 hr; format: ADME, organism-based; conditions: in vivo; outline: as §1
[24] = Partition coefficient, log P of the compound; format: physicochemical; conditions: octanol/water
Outline: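 [125I] or [18F] tracer mixed with 3 g each of 1-octanol and 0.1 M phosphate buffer pH 7.4. Vortexed 3 min at room temperature, then centrifuged 5 min. Two 0.5 g samples from each layer counted; PC is the ratio of cpm/g in octanol to cpm/g in buffer. The octanol layer was repartitioned until values were consistent.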

Brain [25] = assay: Biodistribution in ICR mouse brain at 5 to 10 uCi, iv after 2 hrs; format: ADME, organism-based; conditions: in vivo; outline: as §1
Heart [26] = assay: Biodistribution in ICR mouse heart at 5 to 10 uCi, iv after 2 mins; format: ADME, organism-based; conditions: in vivo; outline: as §1
Spleen [27] = assay: Biodistribution in ICR mouse spleen at 5 to 10 uCi, iv after 30 mins; format: ADME, organism-based; conditions: in vivo, 0.5 h; outline: as §1
Lung [28] = assay: Biodistribution in ICR mouse lung at 5 to 10 uCi, iv after 2 mins; format: ADME, organism-based; conditions: in vivo; outline: as §1
Spleen [29] = assay: Biodistribution in ICR mouse spleen at 5 to 10 uCi, iv after 2 hrs; format: ADME, organism-based; conditions: in vivo; outline: as §1
Lung [30] = assay: Biodistribution in ICR mouse lung at 5 to 10 uCi, iv after 30 mins; format: ADME, organism-based; conditions: in vivo, 0.5 h; outline: as §1
Kidney [31] = assay: Biodistribution in ICR mouse kidney at 5 to 10 uCi, iv after 2 mins; format: ADME, organism-based; conditions: in vivo; outline: as §1
Liver [32] = assay: Biodistribution in ICR mouse liver at 5 to 10 uCi, iv after 30 mins; format: ADME, organism-based; conditions: in vivo, 0.5 h; outline: as §1
Muscle tissue [33] = assay: Biodistribution in ICR mouse muscle at 5 to 10 uCi, iv after 1 hr; format: ADME, organism-based; conditions: in vivo; outline: as §1
Blood [34] = assay: Biodistribution in ICR mouse blood at 5 to 10 uCi, iv after 2 hrs; format: ADME, organism-based; conditions: in vivo; outline: as §1
Blood [35] = assay: Biodistribution in ICR mouse blood at 5 to 10 uCi, iv after 2 mins; format: ADME, organism-based; conditions: in vivo; outline: as §1
Spleen [36] = assay: Biodistribution in ICR mouse spleen at 5 to 10 uCi, iv after 2 mins; format: ADME, organism-based; conditions: in vivo; outline: as §1
Blood [37] = assay: Biodistribution in ICR mouse blood at 5 to 10 uCi, iv after 1 hr; format: ADME, organism-based; conditions: in vivo; outline: as §1
Brain [38] = assay: Biodistribution in ICR mouse brain at 5 to 10 uCi, iv after 2 mins; format: ADME, organism-based; conditions: in vivo; outline: as §1
Kidney [39] = assay: Biodistribution in ICR mouse kidney at 5 to 10 uCi, iv after 30 mins; format: ADME, organism-based; conditions: in vivo, 0.5 h; outline: as §1
Brain [40] = assay: Biodistribution in ICR mouse brain at 5 to 10 uCi, iv after 1 hr; format: ADME, organism-based; conditions: in vivo; outline: as §1
Liver [41] = assay: Biodistribution in ICR mouse liver at 5 to 10 uCi, iv after 1 hr; format: ADME, organism-based; conditions: in vivo; outline: as §1
Lung [42] = assay: Biodistribution in ICR mouse lung at 5 to 10 uCi, iv after 1 hr; format: ADME, organism-based; conditions: in vivo; outline: as §1

Compound: CN(C)c1ccc(-c2cn(-c3ccc(OCCF)cc3)nn2)cc1
Ki [1]: 5 nM

Compound: CN(C)c1ccc(-c2cn(-c3ccc(OCCCO)cc3)nn2)cc1
Ki [1]: 75 nM

Compound: CN(C)c1ccc(-c2cn(-c3ccc(OCCCF)cc3)nn2)cc1
Ki [1]: 6.2 nM

Second part, the compound after the results:

Ki [1]: 4 nM
Compound: CNc1ccc(-c2cn(-c3ccc(I)cc3)nn2)cc1

Ki [1]: 8 nM
Compound: CN(C)c1ccc(-c2cn(-c3ccc(I)cc3)nn2)cc1

Drug uptake (Spleen [2]): 1.24 % ID/g
Drug uptake (Heart [3]): 0.89 % ID/g
Drug uptake (Thyroid gland [4]): 4.38 % ID/g
Drug uptake (Blood [5]): 3.04 % ID/g
Drug uptake (Thyroid gland [6]): 54.2 % ID/g
Drug uptake (Muscle tissue [7]): 0.47 % ID/g
Drug uptake (Thyroid gland [8]): 11.5 % ID/g
Drug uptake (Zone of skin [9]): 2.34 % ID/g
Drug uptake (Muscle tissue [10]): 0.83 % ID/g
Drug uptake (Zone of skin [11]): 1.81 % ID/g
Drug uptake (Lung [12]): 2.83 % ID/g
Drug uptake (Heart [13]): 1.1 % ID/g
Drug uptake (Kidney [14]): 2.91 % ID/g
Drug uptake (Thyroid gland [15]): 62.1 % ID/g
Drug uptake (Liver [16]): 6 % ID/g
Drug uptake (Heart [17]): 1.79 % ID/g
Drug uptake (Zone of skin [18]): 1.05 % ID/g
Drug uptake (Brain [19]): 1.66 % ID/g
Drug uptake (Muscle tissue [20]): 1.07 % ID/g
Drug uptake (Liver [21]): 20.7 % ID/g
Drug uptake (Zone of skin [22]): 1.6 % ID/g
Drug uptake (Kidney [23]): 3.71 % ID/g
logP [24]: 3
Drug uptake (Brain [25]): 0.43 % ID/g
Drug uptake (Heart [26]): 7.45 % ID/g
Drug uptake (Spleen [27]): 1.8 % ID/g
Drug uptake (Lung [28]): 16 % ID/g
Drug uptake (Spleen [29]): 1.16 % ID/g
Drug uptake (Lung [30]): 4.86 % ID/g
Drug uptake (Kidney [31]): 13.4 % ID/g
Drug uptake (Liver [32]): 11.1 % ID/g
Drug uptake (Muscle tissue [33]): 0.56 % ID/g
Drug uptake (Blood [34]): 2.06 % ID/g
Drug uptake (Blood [35]): 4.45 % ID/g
Drug uptake (Spleen [36]): 4.9 % ID/g
Drug uptake (Blood [37]): 2.04 % ID/g
Drug uptake (Brain [38]): 9.4 % ID/g
Drug uptake (Kidney [39]): 6.43 % ID/g
Drug uptake (Brain [40]): 0.7 % ID/g
Drug uptake (Liver [41]): 6.46 % ID/g
Drug uptake (Lung [42]): 2.82 % ID/g
Compound: CNc1ccc(-c2cn(-c3ccc([125I])cc3)nn2)cc1
